1 compound from ChEMBL document CHEMBL1156295, “In vitro and in vivo photocytotoxicity of boron dipyrromethene derivatives for photodynamic therapy” (J Med Chem, 2010) can be followed below.

The source made the active and inactive calls. No cut-off for these calls is given here.

Series [1] deals with HSC-2. The series can be described thus: Cell cycle arrest in human HSC2 cells irradiated with 4.1 J/cm^2 broad spectrum light assessed as accumulation at G1 phase at 0.25 uM after 8 hrs by flow cytometry relative to control. Type of series: functional. The method, boiled down: (§1)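 HSC-2 cells given compound for 2 h, then irradiated with broad-spectrum light (or kept dark). Floating plus trypsinized adherent cells collected at set times after irradiation. Fixed in 70% ice-cold ethanol overnight at 4 °C, then stained 30 min with 20 μg/mL RNase A and 1 μM SYTOX Green. 1 × 10^4 cells read by flow cytometry (488 nm laser, FL1 530/30).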
Background: In flow cytometry, cells or beads pass a laser one at a time.

Series [2] is described as follows: Cellular uptake in human HSC2 cells assessed as intracellular localization in to lysosome labeled with lyso-tracker DND22 dye at 100 nM by spinning disk confocal microscopy. The settings on record: hsc-2, 0.1 µM. It is filed as ADME, cell-based. Summed up: (§2)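 HSC-2 cells grown on glass coverslips, co-incubated at room temperature for 15–30 min with compound plus probe: ER-Tracker 100 nM, LysoTracker 500 nM or Rh123 100 nM. Rinsed in PBS. XY sections at 0.2 μm imaged; excitation 330–385 nm for ER/Lyso probes, 460–490 nm for Rh123, 520–550 nm for photosensitizer.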

Series [3] can be described thus: Cellular uptake in human HSC2 cells assessed as intracellular localization in to cytoplasmic membrane at 100 nM by spinning disk confocal microscopy. Type of series: ADME, cell-based. To be noted: hsc-2, 0.1 µM. Summed up:
as §2

In series [4] the test system is HSC-2. The series can be described thus: Cell cycle arrest in human HSC2 cells irradiated with 4.1 J/cm^2 broad spectrum light assessed as accumulation at G1 phase at 0.25 uM after 2 hrs by flow cytometry relative to control. It is filed as functional. The method, boiled down: as §1
Series [5] deals with HSC-2. The series can be described thus: Induction of apoptosis in human HSC2 cells irradiated with 4.1 J/cm^2 broad spectrum light assessed as apoptotic cells at 0.5 uM after 24 hrs of irradiation by annexin V-FITC staining. It is filed as functional. Summed up:
(§3)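 HSC-2 cells at 50% confluency in dishes, treated 2 h, then irradiated (4.1 J/cm2 broad spectrum) or kept dark. At intervals, floating and trypsinized cells pooled, washed in cold PBS, resuspended at 1 × 10^6 cells/mL in binding buffer. Stained 15 min in the dark at room temperature with annexin V-FITC and propidium iodide. 1 × 10^4 cells read by flow cytometry (FL1, FL3).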

In series [6] the test system is HSC-2. The experiment in a line: Cell cycle arrest in human HSC2 cells irradiated with 4.1 J/cm^2 broad spectrum light assessed as accumulation at sub-G1 phase at 0.25 uM after 6 hrs by flow cytometry relative to control. Type of series: functional. The method, boiled down: as §1
The subject of a further series is HL-60. The experiment in a line: Phototoxicity against human HL60 cells irradiated with 4.1 J/cm^2 broad spectrum light treated 2 hrs before irradiation measured after 24 hrs by MTT assay. Type of series: functional, cell-based. To be noted: HL-60, light or radiation study. Summed up: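 HL60 at 15000 cells/well; HSC-2 and HK1 at 3000 cells/well, adhered overnight; phenol-red-free medium with 10% FBS. Compound tested at 0.001–100.0 μM from DMSO stock; controls 0.01% DMSO. After 2 h, irradiated with broad-spectrum light at 6.8 mW/cm2, or dark. After 24 h, MTT 4 h at 37 °C, formazan in DMSO, A570. Three determinations, mean ± SD.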

In series [7] the test system is HSC-2. The series can be described thus: Cell cycle arrest in human HSC2 cells irradiated with 4.1 J/cm^2 broad spectrum light assessed as accumulation at G1 phase at 0.25 uM after 4 hrs by flow cytometry relative to control. It is filed as functional. Summed up: as §1
The subject of series [8] is HSC-2. The series can be described thus: Induction of apoptosis in human HSC2 cells irradiated with 4.1 J/cm^2 broad spectrum light assessed as apoptotic cells at 0.5 uM after 12 hrs of irradiation by annexin V-FITC staining. Type of series: functional. Summed up:
as §3

Series [9] concerns HSC-2. The experiment in a line: Induction of apoptosis in human HSC2 cells irradiated with 4.1 J/cm^2 broad spectrum light assessed as apoptotic cells at 0.5 uM after 16 hrs of irradiation by annexin V-FITC staining. Type of series: functional. Summed up:
as §3

Another series is filed under the species Gallus gallus. The series can be described thus: Antiangiogenic activity against chicken chorioallantoic membrane in dark assessed as induction of vascular occlusion at 3.5 to 7 nmol/embryo. Type of series: functional, tissue-based. The method, boiled down:
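Fertilized chicken eggs incubated at 37 °C, 65% humidity. On EDD-9, single iv bolus into the main CAM vessel in cremophor EL 5%, EtOH 5% in saline. One minute later, a 0.02 cm2 site with 5–100 μm vessels irradiated at 510–560 nm, 40 mW/cm2 (or left dark). After 24 h, FITC-dextran/Indian ink angiography and damage scoring per Lange et al.; at least 10 embryos, mean ± SEM.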

The subject of series [10] is HSC-2. The series can be described thus: Cell cycle arrest in human HSC2 cells irradiated with 4.1 J/cm^2 broad spectrum light assessed as accumulation at G1 phase at 0.25 uM after 6 hrs by flow cytometry relative to control. Type of series: functional. Summed up:
as §1

Series [11] can be described thus: Cellular uptake in human HSC2 cells assessed as intracellular localization in to endoplasmic reticulum labeled with ER-tracker blue-white DPX dye at 100 nM by spinning disk confocal microscopy. It is filed as ADME, cell-based. The settings on record: hsc-2, 0.1 µM. Summed up:
as §2

Series [12] relates to HSC-2. The series can be described thus: Induction of apoptosis in human HSC2 cells irradiated with 4.1 J/cm^2 broad spectrum light assessed as viable cells at 0.5 uM after 12 hrs of irradiation by annexin V-FITC staining. The settings on record: HSC-2, light or radiation study, read-out: Activity. It is filed as functional. Summed up: as §3

The IC50 is the midpoint of a concentration-inhibition curve.

For the compound `CC1=C(I)C(C)=[N+]2C1=C(CCC(=O)O)c1c(C)c(I)c(C)n1[B-]2(F)F`, the Activity with HSC-2 [1] is 30.3%; in series [3], “Not Active”; in the series with HSC-2 [4], 46.3%; in the series with HSC-2 [5] it was 89.9%; in the series on HSC-2 [6] it was 3.9%; in the series with HSC-2 [7], 33.8%. For the same compound, the Activity in the series with HSC-2 [8] came to 20.7%; in the series on HSC-2 [9], 47.4%; in the series on HSC-2 [10] it was 26.4%. Besides, the Drug uptake result in [2] and in series [11] was “Active” each time. In the series on HL-60, this compound showed an IC50 of 0.045 µM. Further, the result in the series listed under Gallus gallus was inactive. In addition, in the series with HSC-2 [12], the viability at 0.5 µM was 79.3%.
